{"data": "Measured values gathered from unrelated publications", "CHRM3": "Muscarinic acetylcholine receptor M3 (CHRM3, Homo sapiens, UniProt P20309)", "Inositol-tetrakisphosphate 1-kinase": "Inositol-tetrakisphosphate 1-kinase (Homo sapiens, UniProt Q13572)", "PIK3CG": "Phosphatidylinositol 4,5-bisphosphate 3-kinase catalytic subunit gamma isoform (PIK3CG, Homo sapiens, UniProt P48736)", "PTGS2": "Prostaglandin G/H synthase 2 (PTGS2, Homo sapiens, UniProt P35354)", "note": "Compare with care: the assays were run in different laboratories."}
{"SMILES": "O=C(CCNC(=O)CNC(=O)CC(c1ccccc1)(c1ccccc1)c1ccccc1)NC[C@@H]1CCCN(Cc2ccc(F)nc2)C1", "target": "CHRM3", "assay": "ligand displacement, radioligand", "setting": "cell membranes", "IC50": "8.2 µM"}
{"SMILES": "Nc1ncnc2c1ncn2[C@@H]1O[C@H](CO)C[C@H]1O", "target": "Inositol-tetrakisphosphate 1-kinase", "assay": "enzyme activity, inhibitor", "IC50": "3.1 µM"}
{"SMILES": "O=C(CCc1ccc(Cl)cc1)N1C(=O)C(=Nc2ccc(Cl)cc2Br)c2ccccc21", "target": "PIK3CG", "assay": "enzyme activity, inhibitor, ADP detection", "IC50": "0.00965 µM"}
{"SMILES": "CN(C)C(=O)c1cc2cnc(Nc3cc(C(=O)O)cc(-c4ccc5c(=O)cc(N6CCOCC6)oc5c4)c3)nc2n1C1CCCC1", "target": "PIK3CG", "assay": "enzyme activity, inhibitor, radiometric", "IC50": "17.3 µM"}
{"SMILES": "Nc1ncnc2c1ncn2C1CCCC1", "target": "Inositol-tetrakisphosphate 1-kinase", "assay": "enzyme activity, inhibitor", "IC50": "0.026 µM"}
{"SMILES": "NS(=O)(=O)c1ccc(-n2nc(C(=O)NN3C(=O)c4ccccc4C3=O)cc2-c2ccccc2)cc1", "target": "PTGS2", "assay": "enzyme activity, inhibitor", "IC50": "2.64 µM"}
{"SMILES": "COc1ccc(-c2cc(=O)c3ccc(Nc4ncc5cc(C(=O)N(C)C)n(C6CCCC6)c5n4)cc3o2)cc1", "target": "PIK3CG", "assay": "enzyme activity, inhibitor, radiometric", "IC50": "6.03 µM"}
{"SMILES": "O=C1Nc2ccccc2C1=Nc1ccccc1I", "target": "PIK3CG", "assay": "enzyme activity, inhibitor, ADP detection", "IC50": "0.00388 µM"}
{"SMILES": "CN(C)C(=O)c1cc2cnc(Nc3ccc4c(=O)cc(N5CCOCC5)oc4c3)nc2n1C1CCCC1", "target": "PIK3CG", "assay": "enzyme activity, inhibitor, radiometric", "IC50": "0.461 µM"}
{"SMILES": "Cc1ccc(CN2C(=O)C(=Nc3cccc(Cl)c3)c3ccccc32)cc1", "target": "PIK3CG", "assay": "enzyme activity, inhibitor, ADP detection", "IC50": "0.00111 µM"}
{"SMILES": "CN(C)C(=O)c1cc2cnc(Nc3cncc(-c4ccc5c(=O)cc(N6CCOCC6)oc5c4)c3)nc2n1C1CCCC1", "target": "PIK3CG", "assay": "enzyme activity, inhibitor, radiometric", "IC50": "1.2 µM"}
{"SMILES": "CC(C)c1cccc(C(C)C)c1N=C1C(=O)N(Cc2ccccc2)c2ccccc21", "target": "PIK3CG", "assay": "enzyme activity, inhibitor, ADP detection", "IC50": "0.00168 µM"}
{"SMILES": "Nc1ncnc2c1cnn2C1CCCCC1", "target": "Inositol-tetrakisphosphate 1-kinase", "assay": "enzyme activity, inhibitor", "IC50": "3.2 µM"}
{"SMILES": "O=C(CCNC(=O)CNC(=O)CC(c1ccccc1)(c1ccccc1)c1ccccc1)NC[C@@H]1CCCN(Cc2cccnc2F)C1", "target": "CHRM3", "assay": "ligand displacement, radioligand", "setting": "cell membranes", "IC50": "3.8 µM"}
{"SMILES": "NC(=O)C1CN(C(=O)CCl)c2ccccc2O1 (stereo not drawn)", "target": "Creatine kinase U-type, mitochondrial (CKMT1A, Homo sapiens, UniProt P12532)", "assay": "enzyme activity, inhibitor, ADP detection", "setting": "pH 8.5", "IC50": "3 µM"}
{"SMILES": "O=C1Nc2ccccc2/C1=N/c1ccccc1Br", "target": "PIK3CG", "assay": "enzyme activity, inhibitor, ADP detection", "IC50": "0.176 µM"}
{"SMILES": "CC(C)N(CCC(=O)c1ccc2ccccc2c1)Cc1ccccc1", "target": "Retinal dehydrogenase 2 (ALDH1A2, Homo sapiens, UniProt O94788)", "assay": "enzyme activity, inhibitor, fluorescence", "setting": "15 min, pH 7.5", "IC50": "< 10 µM"}
{"SMILES": "COc1cc(N=C2C(=O)Nc3ccccc32)cc(OC)c1", "target": "PIK3CG", "assay": "enzyme activity, inhibitor, ADP detection", "IC50": "0.00786 µM"}
{"SMILES": "Nc1ncnc2c1ncn2C1CCCO1 (stereo not drawn)", "target": "Inositol-tetrakisphosphate 1-kinase", "assay": "enzyme activity, inhibitor, ADP detection", "IC50": "0.92 µM"}
{"SMILES": "CN(C)C(=O)c1cc2cnc(Nc3ccc(-c4cccc5c(=O)cc(N6CCOCC6)oc45)cc3)nc2n1C1CCCC1", "target": "PIK3CG", "assay": "enzyme activity, inhibitor, radiometric", "IC50": "> 10 µM"}
{"SMILES": "c1ccc(COc2[nH]cnc3ncnc2-3)cc1", "target": "Inositol-tetrakisphosphate 1-kinase", "assay": "enzyme activity, inhibitor", "IC50": "5.3 µM"}
{"SMILES": "CC(=NNC(=O)c1cc(-c2ccccc2)n(-c2ccc(S(N)(=O)=O)cc2)n1)c1ccc(Br)cc1", "target": "PTGS2", "assay": "enzyme activity, inhibitor", "IC50": "1.25 µM"}
{"SMILES": "CCc1ccc(N=C2C(=O)Nc3ccccc32)cc1", "target": "PIK3CG", "assay": "enzyme activity, inhibitor, ADP detection", "IC50": "0.0934 µM"}
{"SMILES": "Nc1ncnc2c1ncn2[C@@H]1O[C@H](CO)[C@@H](O)[C@@H]1F", "target": "Inositol-tetrakisphosphate 1-kinase", "assay": "enzyme activity, inhibitor", "IC50": "0.86 µM"}
{"SMILES": "COc1cc(NC(=O)c2cnn(-c3ccc([N+](=O)[O-])cc3)c2C(F)(F)F)cc(OC)c1OC", "target": "PTGS2", "assay": "enzyme activity, inhibitor", "IC50": "4.82 µM"}
{"SMILES": "NS(=O)(=O)c1ccc(-n2nc(-c3nnc(CCl)o3)cc2-c2ccccc2)cc1", "target": "PTGS2", "assay": "enzyme activity, inhibitor", "IC50": "2.64 µM"}
{"SMILES": "CN(C)C(=O)c1cc2cnc(Nc3cc(C(F)(F)F)c(-c4cccc5c(=O)cc(N6CCOCC6)oc45)cn3)nc2n1C1CCCC1", "target": "PIK3CG", "assay": "enzyme activity, inhibitor, radiometric", "IC50": "> 10 µM"}
{"SMILES": "O=C1C(=Nc2ccccc2Br)c2ccccc2N1Cc1ccccc1", "target": "PIK3CG", "assay": "enzyme activity, inhibitor, ADP detection", "IC50": "0.0076 µM"}
{"SMILES": "CN(C)C(=O)c1cc2cnc(Nc3ccc(-c4ccc5c(=O)cc(N6CCOCC6)oc5c4)cc3)nc2n1C1CCCC1", "target": "PIK3CG", "assay": "enzyme activity, inhibitor, radiometric", "IC50": "3.39 µM"}
{"SMILES": "NS(=O)(=O)c1ccc(-n2nc(C(=O)NN=Cc3ccccc3O)cc2-c2ccccc2)cc1", "target": "PTGS2", "assay": "enzyme activity, inhibitor", "IC50": "1.55 µM"}
{"SMILES": "CC(C)NC(=O)COc1cccc(-c2nc(Nc3ccc4[nH]ncc4c3)c3ccccc3n2)c1", "target": "UDP-glucuronosyltransferase 1A1 (UGT1A1, Homo sapiens, UniProt P22309)", "assay": "enzyme activity, inhibitor", "IC50": "0.0609 µM"}
{"SMILES": "CN(C)C(=O)c1cc2cnc(Nc3cc(C(F)(F)F)c(-c4ccc5c(=O)cc(N6CCOCC6)oc5c4)cn3)nc2n1C1CCCC1", "target": "PIK3CG", "assay": "enzyme activity, inhibitor, radiometric", "IC50": "> 10 µM"}
{"SMILES": "C=CC(=O)N1CCN(c2nc(=O)n(-c3c(C)ccnc3C(C)C)c3nc(-c4c(O)cccc4F)c(F)cc23)[C@@H](C)C1", "target": "GTPase NRas (NRAS, Homo sapiens, UniProt P01111, C181S/C186S/G12C)", "assay": "enzyme activity, inhibitor", "IC50": "0.0572 µM"}
